Published values from different studies.
Lines come from different studies, so protocols differ.
SLC18A2: Synaptic vesicular amine transporter (SLC18A2, Homo sapiens, UniProt Q05940)
ADRA2A: Alpha-2A adrenergic receptor (ADRA2A, Homo sapiens, UniProt P08913)
LATS1: Serine/threonine-protein kinase LATS1 (LATS1, Homo sapiens, UniProt O95835)

| Compound | target | test | setting | quantity | value |
| --- | --- | --- | --- | --- | --- |
| COc1cc(C)c(/C=C/C(C)=C/C=C/C(C)=C/C(=O)O)c(C)c1C | Carbonic anhydrase 2 (CA2, Homo sapiens, UniProt P00918) | enzyme activity, inhibitor, absorbance | pH 7.4 | IC50 | 12600 nM |
| O=c1n(CCCN2CCN(c3cccc(Cl)c3)CC2)nc2ccccn12 | SLC18A2 | transporter uptake, inhibitor |  | IC50 | 2780 nM |
| CC(C)C[C@H](NC(=O)[C@H](CC(C)C)NC(=O)[C@H](Cc1c[nH]c2ccccc12)NC(=O)[C@H](CCC(N)=O)NC(=O)[C@@H](NC(=O)[C@H](Cc1ccccc1)NC(=O)[C@H](CC(=O)O)NC(=O)[C@H](CCC(N)=O)NC(=O)[C@H](C)NC(=O)[C@H](C)NC(=O)[C@H](CCCNC(=N)N)NC(=O)[C@H](CCC(=O)O)NC(=O)[C@H](CC(=O)O)NC(=O)[C@H](CC(C)C)NC(=O)[C@H](Cc1ccc(O)cc1)NC(=O)[C@H](CCCCN)NC(=O)[C@H](CO)NC(=O)[C@H](Cc1ccc(O)cc1)NC(=O)[C@H](CC(=O)O)NC(=O)[C@H](CO)NC(=O)[C@@H](NC(=O)[C@H](Cc1ccccc1)NC(=O)[C@@H](NC(=O)CNC(=O)[C@H](CCC(N)=O)NC(=O)C(C)(C)NC(=O)[C@@H](N)Cc1c[nH]cn1)[C@@H](C)O)[C@@H](C)O)C(C)C)C(=O)N[C@@H](CC(=O)O)C(=O)NCC(=O)NCC(=O)N1CCC[C@H]1C(=O)N[C@@H](CO)C(=O)N[C@@H](CC(C)C)C(=O)N[C@@H](CCCNC(=N)N)C(=O)N[C@@H](Cc1c[nH]cn1)C(=O)N[C@@H](Cc1ccc(O)cc1)C(=O)N[C@@H](CC(C)C)C(=O)N[C@@H](CC(N)=O)C(=O)N[C@@H](CC(C)C)C(=O)N[C@H](C(=O)N[C@H](C(=O)N[C@@H](CCCNC(=N)N)C(=O)N[C@@H](CCC(N)=O)C(=O)N[C@@H](CCCNC(=N)N)C(=O)N[C@@H](Cc1ccc(O)cc1)C(N)=O)[C@@H](C)O)C(C)C | Gastric inhibitory polypeptide receptor (GIPR, Homo sapiens, UniProt P48546) | reporter gene, agonist, luciferase |  | EC50 | 0.28 nM |
| Cc1cc(Oc2ncccc2CN2CCN(c3ccccc3Br)CC2)ccc1-c1c(C)c(=O)[nH]c(=O)n1C | ADRA2A | ligand displacement, radioligand |  | Ki | 135 nM |
| Cc1cc(-c2ccnc3[nH]cc(F)c23)cc(F)c1[C@@]1(O)[C@H](C)CN(C2CCS(=O)(=O)CC2)C[C@@H]1C | LATS1 | binding, TR-FRET |  | Kd | 2.5 nM |
| Cc1cc(C#CC2(O)CCCCC2)cc2c1cc(C(=O)O)n2-c1ccccc1 | Microphthalmia-associated transcription factor (Homo sapiens, UniProt O75030) | binding, ITC |  | Kd | 3500 nM |
| Clc1ccc(C2(c3ccc(-c4ccnc5[nH]ccc45)cc3)CCNCC2)cc1 | LATS1 | target engagement in cells, BRET |  | IC50 | 2230 nM |
| Cc1ccccc1N1CCN(CCc2nnc3n2CCCC3)CC1 | SLC18A2 | transporter uptake, inhibitor |  | IC50 | 566 nM |
| CN1CCC(=C2c3ccccc3CC(=O)c3sccc32)CC1 | Carbonic anhydrase 1 (CA1, Homo sapiens, UniProt P00915) | enzyme activity, inhibitor, absorbance | pH 7.4 | IC50 | 10300 nM |
| Cc1cnc(Nc2ccc(OCCN3CCCC3)cc2)nc1Nc1cccc(S(=O)(=O)NC(C)(C)C)c1 | SLC18A2 | transporter uptake, inhibitor, radiometric | cell membranes | IC50 | 418 nM |
| Cc1cc(Oc2ncccc2CN2CCN(c3cccc4ccccc34)CC2)ccc1-c1c(C)c(=O)[nH]c(=O)n1C | ADRA2A | ligand displacement, radioligand |  | Ki | 186 nM |
| CC(C)NCC(O)COc1ccc(COCCOC(C)C)cc1 (centres unmarked) | SLC18A2 | transporter uptake, inhibitor |  | IC50 | 7540 nM |
| Cc1cc(Oc2ncccc2CN2CCN(c3cccc(Cl)c3Cl)CC2)ccc1-c1c(C)c(=O)[nH]c(=O)n1C | ADRA2A | ligand displacement, radioligand |  | Ki | 214 nM |
| O=C(c1ccc(OCCN2CCCCC2)cc1)c1c(-c2ccc(O)cc2)sc2cc(O)ccc12 | SLC18A2 | transporter uptake, inhibitor, radiometric | cell membranes | IC50 | 127 nM |
| Cc1cc(Oc2ncccc2CN2CCN(c3ccc(F)cc3F)CC2)ccc1-c1c(C)c(=O)[nH]c(=O)n1C | ADRA2A | ligand displacement, radioligand |  | Ki | 326 nM |
| O=C(CCCN1CCC(O)(c2ccc(Br)cc2)CC1)c1ccc(F)cc1 | SLC18A2 | transporter uptake, inhibitor |  | IC50 | 92 nM |
| Cc1cc(-c2ccnc3[nH]cc(F)c23)cc(F)c1[C@@]1(O)[C@H](C)CN(C(=O)CN)C[C@@H]1C | LATS1 | target engagement in cells, BRET |  | IC50 | 6.1 nM |
| Cc1cc(Oc2ncccc2CN2CCN(c3cccc(F)c3)CC2)ccc1-c1c(C)c(=O)[nH]c(=O)n1C | ADRA2A | ligand displacement, radioligand |  | Ki | 88.7 nM |
| c1cc(-c2ccc(C3CCNCC3)cc2)c2cc[nH]c2n1 | LATS1 | target engagement in cells, BRET |  | IC50 | > 50000 nM |
| Cc1cc(Oc2ncccc2CN2CCN(CCc3ccccc3)CC2)ccc1-c1c(C)c(=O)[nH]c(=O)n1C | ADRA2A | ligand displacement, radioligand |  | Ki | 2540 nM |
